High-throughput results deposited in PubChem BioAssay by Broad Institute.
A selection: hits, their analogues and other compounds. The true share with any hit is near 1.7%.
ARNT TACC3 PPI: disruptors of human ARNT/TACC3 interaction; Q9Y6A5; AlphaScreen His-ARNT PAS-B/GST-TACC3 binding, luminescence; TACC3 fragment carries E629A point mutation; inhibition, % at 9.99 µM; 0.66% of 390,000 active;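 active = mean inhibition of replicates at least 50% and at least half of replicates each reaching 50%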
CFTR F508del cor: CFTR F508del correction in bronchial cells | CFBE cells, YFP halide quenching; stimulated with forskolin plus potentiator P3; % fluorescence drop versus neutral controls | activity (quench increase), % at 7.58 µM | 0.36% of 350,000 active | AID 720511;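 active = mean added fluorescence quench of at least 8% versus neutral control, with both replicates also reaching 8%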;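 also: cells transiently co-express mutant CFTR-F508del with the halide-sensitive YFP; corrector assay measuring rescue of mutant channel to the surface after 24 h compound exposure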
CAL PDZ FP-1: human CAL PDZ-peptide interaction inhibition. purified CAL PDZ, TMR-peptide fluorescence polarization, 1 h. inhibition, % at 20 µM. 0.02% of 330,000 active;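 active = highest replicate inhibition of at least 40%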
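Test system: purified CerCALP PDZ construct; Compound dosing: one concentration, 20 µM compound; Also added: TMR-labelled reporter peptide T*-PRC34 bound in PDZ groove; Read-out: inhibition from polarization loss; Controls: unlabelled peptide and DMSO controls; Signal: FP readout, S and P plane fluorescence; Incubation: 1 h at RT.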
CAL PDZ FP-2: CAL PDZ (human) peptide binding inhibition; inhibition, % at 24.9 µM; Q9HD26; AID 602252; purified CAL PDZ, TMR-peptide fluorescence polarization, 1 h; 0.92% of 300,000 active;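 active = mean inhibition of at least 30% with at least half of replicates also reaching 30%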
miR-122 sensor: inhibitors of miR-122 in Huh7 cells; 0.3% of 340,000 active; Huh7 miR-122 Renilla luciferase sensor, 48 h; neutral wells = 0, positive control = 100; activation (reporter increase), % at 12.5 µM;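 active = mean replicate activation score at least 90 and every replicate individually at or above 90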;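 also: higher luciferase means less miR-122 activity so hits act as miR-122 inhibitors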
PGC1a acetyl inh: modulators of PGC1a acetylation. inhibition, % at 15.6 µM. 0.17% of 350,000 active. AID 651687. U2OS PGC1a acetylation, AlphaScreen anti-acetyl-lysine; with virally co-expressed GCN5 acetyltransferase;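 active = every replicate shows inhibition of at least 40%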
AlphaScreen ctr: interferes with AlphaScreen signal, flagging false ARNT-TACC3 hits; shares compounds with ARNT TACC3 PPI; His-ARNT PASB-GST AlphaScreen artifact counter-screen, luminescence; AC50, µM (titrated, usually from 68 µM); 50% of 1,200 active; AID 651705;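 active = every separate test run was called active for a drop in luminescence, with AC50 within twice the top valid dose, actives reach about 71 µM in these data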
Hits are given with their value; . = inactive; / = not tested or not shown; + = active, no number.

SMILES	ARNT TACC3 PPI	CFTR F508del cor	CAL PDZ FP-1	CAL PDZ FP-2	miR-122 sensor	PGC1a acetyl inh	AlphaScreen ctr
C[C@@H]1CN([C@@H](C)CO)C(=O)c2cc(NC(=O)NC3CCCCC3)ccc2O[C@@H](C)CCCCO[C@H]1CN(C)S(=O)(=O)c1cccs1	.	.	/	/	.	.	/
Cc1ccc(Cn2cccc(NS(C)(=O)=O)c2=O)cc1	64	.	/	.	/	/	.
C[C@@H]1CN([C@H](C)CO)C(=O)c2cc(NC(=O)Nc3ccc4c(c3)OCO4)ccc2O[C@@H](C)CCCCO[C@H]1CN(C)C(=O)Cc1ccccc1	.	.	/	/	.	.	/
O=C1C2CCCCN2C(=O)N1CCCCN1CCN(c2cccc(Br)c2)CC1 (stereo not given)	+	.	.	.	.	.	.
Cc1ccc(NC(=O)c2ccc(C)c(S(=O)(=O)N3CCOCC3)c2)nc1	.	.	.	.	.	.	/
CCC(=O)N[C@H]1CC[C@H](CC(=O)NCc2ccccc2OC)O[C@@H]1CO	.	.	/	/	/	.	/
COc1ccc(Cn2c(=S)[nH]c3cc(OC)c(OC)cc3c2=O)cc1	.	.	.	.	.	.	/
COc1ccccc1NC(=O)C[C@H]1CC[C@H]2[C@@H](COc3ccc(NC(C)=O)cc3C(=O)N2C)O1	/	.	/	/	/	.	/
O=C(O)c1c[nH]c2c([N+](=O)[O-])cccc2c1=O	49	.	.	/	.	.	.
C[C@@H]1CN([C@H](C)CO)C(=O)c2cc(/C=C/c3ccccc3)cnc2O[C@@H]1CN(C)C(=O)C1CC1	/	.	/	/	/	.	/
CN(C)CCCNC(=O)c1ccc(/C=N/O)nc1	.	.	.	.	.	.	/
O=C(Nc1ccccc1)N1CCCCN2[C@H](C1)[C@H](c1ccc(C#CC3CC3)cc1)[C@@H]2CO	+	.	/	/	.	.	.
COc1ccc2c3c([nH]c2c1)[C@H](CO)N(C(=O)C1CC1)CC31CN(S(C)(=O)=O)C1	/	.	/	/	/	/	/
C[C@H](CO)N1C[C@H](C)[C@H](CN(C)C(=O)CN(C)C)Oc2ncc(C#Cc3ccccc3)cc2C1=O	.	.	/	/	.	.	/
C[C@@H]1CN([C@H](C)CO)C(=O)c2cc(/C=C/c3ccccc3)cnc2O[C@H]1CN(C)Cc1ccccc1	.	.	/	/	.	.	/
CCOC(=O)C1CCCN1C(=O)c1ccc(OC)c(Br)c1 (stereo not given)	.	.	.	.	.	.	/
O=C(NCCCCO)c1cc(-c2ccccc2)on1	/	/	/	/	/	/	.
O=S(=O)(N[C@@H]1CCCN(Cc2ccc(OCCO)cc2)C1)c1cccc2cccnc12	80	.	/	/	/	.	24µM
O=C(NC[C@H]1[C@@H](c2ccccc2)[C@@H](CO)N1Cc1ccccn1)C1CC1	48	.	/	/	.	.	.
CC(OC(=O)Cc1c(F)cccc1Cl)C(=O)NC1(C#N)CCCCC1 (stereo not given)	+	.	.	.	.	/	.
CCCCCCC(=O)N(O)C1CC(=O)N(c2ccc(C)cc2)C1=O (stereo not given)	.	/	.	/	.	.	/
O=C(Nc1nnc(C2CC2)o1)c1ccc(S(=O)(=O)N2CCCCC2)cc1	51	.	.	.	/	/	.
C[C@@H]1CN([C@@H](C)CO)C(=O)c2cc(NS(=O)(=O)c3ccccc3)ccc2O[C@@H](C)CCCCO[C@@H]1CN(C)S(=O)(=O)c1ccccc1	.	.	/	/	.	.	/
O=C(NCc1ccccc1)c1cc(-c2ccccc2)on1	/	/	/	/	/	/	.
Oc1cc(NCc2ccc(F)cc2)cc2cccnc12	60	.	.	.	.	.	30µM
SMILES	ARNT TACC3 PPI	CFTR F508del cor	CAL PDZ FP-1	CAL PDZ FP-2	miR-122 sensor	PGC1a acetyl inh	AlphaScreen ctr
CC1CCCN(S(=O)(=O)c2ccc(C(=O)Nc3nnc(C4=COCCO4)o3)cc2)C1 (stereo not given)	.	.	.	.	.	/	/
Cc1ccc(NC(=O)CSc2n[nH]c(-c3ccccn3)n2)cc1	70	.	.	.	.	.	9.2µM
COc1ccc(CCN2CC(C(=O)NCC3(O)CCCCC3)CCC2=O)cc1 (stereo not given)	/	.	.	.	.	/	/
COc1ccc(NC(=O)N(C)C[C@@H]2Oc3ncc(-c4ccccc4)cc3C(=O)N([C@H](C)CO)C[C@@H]2C)cc1	/	.	/	/	.	.	/
Cc1nn2c(nc1=O)NNC2(C)C(C)(C)C (stereo not given)	64	.	.	.	/	.	.
C[C@@H]1CN([C@H](C)CO)S(=O)(=O)c2ccc(C#C[C@@H](C)O)cc2O[C@@H]1CN(C)C(=O)Nc1ccccc1	.	.	/	/	.	.	/
O=C(O)CSc1cccc2cccnc12	60	.	.	.	.	.	.
